From ChEMBL document CHEMBL4354867, “Validation and Characterization of Five Distinct Novel Inhibitors of Human Cytomegalovirus” (J Med Chem, 2020)
Activity calls are given as the source filed them. The calls are words filed in the database; no cut-off is given here.

Legend:
Human betaherpesvirus 5 [1] = experiment: Inhibition of viral protein expression in HCMV Towne infected in human HFF cells assessed as reduction in pp65 expression at 3 uM treated with compound for 24 hrs followed by viral infection at MOI of 1 PFU/cell measured at 72 hrs post infection by Western blot analysis; type: functional, organism-based; details: strain Towne
Outline: (§1)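 HFFs pretreated with compound, then infected with HCMV Towne at MOI 1, 0.1 or 0.01. Viral proteins in cell lysates detected at 72 hpi by SDS-PAGE (8–10%), PVDF transfer and chemiluminescent immunoblot. Images from a representative experiment.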

Human betaherpesvirus 5 [2] = experiment: Antiviral activity against HCMV TB40 infected in human HFF cells assessed as reduction in plaque formation at 1 to 10 uM treated with compound following viral infection at MOI of 100 PFU/ml and measured after 10 days by crystal violet staining based assay; type: functional, organism-based
Human betaherpesvirus 5 [3] = experiment: Antiviral activity against HCMV Towne infected in human HFF cells assessed as reduction in plaque formation treated with compound following viral infection at MOI of 1 PFU/cell and measured at 10 days post-infection in presence of letermovir by crystal violet staining based assay; type: functional, organism-based; details: Human betaherpesvirus 5, strain Towne, 240 h
Human betaherpesvirus 5 [4] = experiment: Antiviral activity against HCMV Towne infected in human HFF cells assessed as reduction in viral entry into host cell by measuring nuclear localization of pp65 at 3 uM treated with compound for 24 hrs followed by viral infection at MOI of 0.1 PFU/cell measured at 2 hrs post infection by immunofluorescence microscopy; type: functional, organism-based; details: strain Towne
Outline: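 HFFs on chamber slides pretreated 24 h with compound diluted in serum-free medium, then infected with HCMV Towne for 2 h. Heparin 30 μM as positive entry-block control. Cells methanol-fixed, then stained with anti-pp65 (1:50) and rhodamine anti-mouse IgG, with DAPI. Nuclear pp65 viewed by fluorescence microscopy at 40x; repeated three times.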

Human betaherpesvirus 5 [5] = experiment: Inhibition of viral protein expression in HCMV Towne infected in human HFF cells assessed as reduction in IE2 expression at 3 uM treated with compound for 24 hrs followed by viral infection at MOI of 1 PFU/cell measured at 72 hrs post infection by Western blot analysis; type: functional, organism-based; details: strain Towne; outline: as §1
Human betaherpesvirus 5 [6] = experiment: Inhibition of viral protein expression in HCMV Towne infected in human HFF cells assessed as reduction in pp65 expression at 3 uM treated with compound for 24 hrs followed by viral infection at MOI of 0.01 PFU/cell measured at 72 hrs post infection by Western blot analysis; type: functional, organism-based; details: strain Towne; outline: as §1
Human betaherpesvirus 5 [7] = experiment: Inhibition of viral protein expression in HCMV Towne infected in human HFF cells assessed as reduction in IE1 expression at 3 uM treated with compound for 24 hrs followed by viral infection at MOI of 1 PFU/cell measured at 72 hrs post infection by Western blot analysis; type: functional, organism-based; details: strain Towne; outline: as §1
Human betaherpesvirus 5 [8] = experiment: Antiviral activity against GCV-resistant HCMV Towne infected in human HFF cells assessed as reduction in plaque formation treated with compound following viral infection and incubated for 8 to 10 days by crystal violet staining based assay; type: functional, organism-based; details: Human betaherpesvirus 5, strain Towne
Human betaherpesvirus 5 [9] = experiment: Inhibition of viral protein expression in HCMV Towne infected in human HFF cells assessed as reduction in UL84 expression at 3 uM treated with compound for 24 hrs followed by viral infection at MOI of 1 PFU/cell measured at 72 hrs post infection by Western blot analysis; type: functional, organism-based; details: strain Towne; outline: as §1
Human betaherpesvirus 5 [10] = experiment: Antiviral activity against HCMV Towne infected in human HFF cells assessed as reduction in plaque formation treated with compound following viral infection and incubated for 8 to 10 days by crystal violet staining based assay; type: functional, organism-based; details: Human betaherpesvirus 5, strain Towne
[11] = Antiviral activity against Mouse Cytomegalovirus Smith (ATCC VR-1399) infected in mouse MEF cells assessed as reduction in plaque formation measured after 3 days by crystal violet staining based assay; type: functional, cell-based, Murine cytomegalovirus (strain Smith); details: mef
Outline: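 Plaque reduction with MCMV Smith in mouse embryonic fibroblasts, with compound in a carboxymethylcellulose overlay. Assay ended at 3 days and plaques counted after crystal violet staining.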

Human alphaherpesvirus 2 = experiment: Antiviral activity against HSV 2 infected in African green monkey Vero cells assessed as reduction in plaque formation incubated for 36 hrs by crystal violet staining based assay; type: functional, organism-based; details: vero
Outline: (§2)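 Plaque reduction in Vero cells: virus adsorbed 60 min, then compound added in a carboxymethylcellulose overlay. Plaques counted after 36 h by crystal violet staining.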

Human betaherpesvirus 5 [12] = experiment: Antiviral activity against GCV-resistant HCMV Towne infected in human HFF cells assessed as reduction in plaque formation at 0.1 to 10 uM treated with compound for 24 hrs followed by viral infection at MOI of […] and measured after 10 days by crystal violet staining based assay; type: functional, organism-based; details: strain Towne
Outline: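 Overlay of DMEM with 0.5% carboxymethylcellulose and 4% FBS, 37 °C. After 10 days plaques stained with crystal violet and counted. Data are mean ± SD of triplicates from a representative experiment.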

Human betaherpesvirus 5 [13] = experiment: Inhibition of viral protein expression in HCMV Towne infected in human HFF cells assessed as reduction in UL44 expression at 3 uM treated with compound for 24 hrs followed by viral infection at MOI of 1 PFU/cell measured at 72 hrs post infection by Western blot analysis; type: functional, organism-based; details: strain Towne; outline: as §1
Human betaherpesvirus 5 [14] = experiment: Inhibition of viral protein expression in HCMV Towne infected in human HFF cells assessed as reduction in IE2 expression at 3 uM treated with compound following viral infection at MOI of 1 PFU/cell measured at 72 hrs post infection by Western blot analysis; type: functional, organism-based; details: strain Towne
Outline: (§3)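 HFFs infected with HCMV Towne (MOI 1), then treated with compound. Lysates taken at 72 hpi, equal protein loaded on 8–10% Tris-glycine SDS-PAGE and transferred to PVDF. Primary antibodies overnight at 4 °C, HRP secondary, chemiluminescent detection; β-actin as loading control.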

Human gammaherpesvirus 4 = experiment: Antiviral activity against EBV infected in human AKATA cells assessed as reduction in IgG-induced lytic virus replication measured at 48 hrs post-lytic induction by qRT-PCR analysis; type: functional, organism-based; details: human gammaherpesvirus 4, 48 h; read-out: EC50
Human betaherpesvirus 5 [15] = experiment: Inhibition of viral protein expression in HCMV Towne infected in human HFF cells assessed as reduction in IE1 expression at 3 uM treated with compound for 24 hrs followed by viral infection at MOI of 0.01 PFU/cell measured at 72 hrs post infection by Western blot analysis; type: functional, organism-based; details: strain Towne; outline: as §1
Human alphaherpesvirus 1 = experiment: Antiviral activity against HSV 1 infected in African green monkey Vero cells assessed as reduction in plaque formation incubated for 36 hrs by crystal violet staining based assay; type: functional, organism-based; details: vero; outline: as §2
Human betaherpesvirus 5 [16] = experiment: Antiviral activity against pp28-luciferase expressing HCMV Towne infected in human HFF cells assessed as reduction in viral entry by measuring viral replication at 1 to 10 uM treated with compound for 24 hrs followed by viral infection at MOI of 0.01 to 1 PFU/cell measured at 72 hrs post infection by luciferase reporter gene assay; type: functional, organism-based; details: strain Towne
Outline: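 HFFs pretreated 24 h with compound, then infected with pp28-luciferase recombinant Towne HCMV (luciferase under the UL99 late promoter) at MOI 1, 0.1 or 0.01. Luciferase measured in cell lysates after 3 days. Triplicate values, mean ± SD.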

Human betaherpesvirus 5 [17] = experiment: Inhibition of viral protein expression in HCMV Towne infected in human HFF cells assessed as reduction in IE1 expression at 3 uM treated with compound following viral infection at MOI of 1 PFU/cell measured at 72 hrs post infection by Western blot analysis; type: functional, organism-based; details: strain Towne; outline: as §3
Human betaherpesvirus 5 [18] = experiment: Inhibition of viral protein expression in HCMV Towne infected in human HFF cells assessed as reduction in UL84 expression at 3 uM treated with compound for 24 hrs followed by viral infection at MOI of 0.01 PFU/cell measured at 72 hrs post infection by Western blot analysis; type: functional, organism-based; details: strain Towne; outline: as §1

Q: Which results are given for `COc1ccc(Cl)cc1C(=O)Nc1ccc(NC(=O)c2ccco2)cc1`?
A: inhibition (Human betaherpesvirus 5 [1]): inactive; Activity (Human betaherpesvirus 5 [2]): Active; EC50 (Human betaherpesvirus 5 [3]): 320 nM; Activity (Human betaherpesvirus 5 [4]): Active; inhibition (Human betaherpesvirus 5 [5]): inactive; inhibition (Human betaherpesvirus 5 [6]): Active; inhibition (Human betaherpesvirus 5 [7]): inactive; EC50 (Human betaherpesvirus 5 [8]): 250 nM; inhibition (Human betaherpesvirus 5 [9]): inactive; EC50 (Human betaherpesvirus 5 [10]): 550 nM; EC50 [11]: Not Active; EC50 (Human alphaherpesvirus 2): Not Active; Activity (Human betaherpesvirus 5 [12]): Active; inhibition (Human betaherpesvirus 5 [13]): inactive; inhibition (Human betaherpesvirus 5 [14]): inactive; EC50 (Human gammaherpesvirus 4): > 10000 nM; inhibition (Human betaherpesvirus 5 [15]): Active; EC50 (Human alphaherpesvirus 1): Not Active; Activity (Human betaherpesvirus 5 [16]): Active; inhibition (Human betaherpesvirus 5 [17]): inactive; inhibition (Human betaherpesvirus 5 [18]): Active
